Measurements from ChEMBL document CHEMBL1649446, “Comparative antipneumococcal activities of sulopenem and other drugs” (2009).
Values after ≈ are worked out from the molar mass of the structure shown.

Experiments:
Type in all cases: functional
[1] = test system: Streptococcus pneumoniae; experiment: Antimicrobial activity against Streptococcus pneumoniae 4 by time-kill analysis
Summary of the method: (§1)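 Time-kill in cation-adjusted Mueller-Hinton broth with 5% lysed horse blood; inocula 5 × 105 to 5 × 10^6 CFU/ml; drugs at MIC, 2× and 4× MIC; 35°C shaking water bath; viable counts at 0, 3, 6, 12, 24 h. Bactericidal = ≥3 log10 CFU/ml (99.9%) drop from original inoculum; 90%/99%/99.9% killing scored per strain.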

[2] = test system: Streptococcus pneumoniae; experiment: Antimicrobial activity against Streptococcus pneumoniae isolate 1564 by agar dilution method
[3] = test system: Streptococcus pneumoniae; experiment: Antimicrobial activity against Streptococcus pneumoniae 1 by time-kill analysis
Summary of the method: as §1, with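 “12 and” for “12,”, “if” for “=”, “reduction” for “drop”, “90% and 99%” for “90%/99%/99.9%”, “also scored.” for “scored per strain.”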

[4] = test system: Streptococcus pneumoniae; experiment: Antimicrobial activity against Streptococcus pneumoniae isolate 1055 by agar dilution method
[5] = test system: Streptococcus pneumoniae; experiment: Antimicrobial activity against Streptococcus pneumoniae 11 by time-kill analysis; summary of the method: as §1
[6] = test system: Streptococcus pneumoniae; experiment: Antimicrobial activity against Streptococcus pneumoniae 5 by time-kill analysis
Summary of the method: as §1, with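 “12 and” for “12,”, “if” for “=”, “reduction” for “drop”, “90% and 99%” for “90%/99%/99.9%”, “also scored.” for “scored per strain.”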

[7] = test system: Streptococcus pneumoniae; experiment: Antimicrobial activity against Streptococcus pneumoniae 7 by time-kill analysis; summary of the method: as §1
[8] = test system: Streptococcus pneumoniae; experiment: Antimicrobial activity against Streptococcus pneumoniae 10 by time-kill analysis; summary of the method: as §1
[9] = test system: Streptococcus pneumoniae; experiment: Antimicrobial activity against Streptococcus pneumoniae 9 by time-kill analysis
Summary of the method: as §1, with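 “12 and” for “12,”, “if” for “=”, “reduction” for “drop”, “90% and 99%” for “90%/99%/99.9%”, “also scored.” for “scored per strain.”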

[10] = test system: Streptococcus pneumoniae; experiment: Antimicrobial activity against Streptococcus pneumoniae 8 by time-kill analysis; summary of the method: as §1
[11] = test system: Streptococcus pneumoniae; experiment: Antimicrobial activity against Streptococcus pneumoniae 6 by time-kill analysis; summary of the method: as §1
[12] = test system: Streptococcus pneumoniae; experiment: Antimicrobial activity against Streptococcus pneumoniae 2 by time-kill analysis; summary of the method: as §1
[13] = test system: Streptococcus pneumoniae; experiment: Antimicrobial activity against Streptococcus pneumoniae 12 by time-kill analysis; summary of the method: as §1
[14] = test system: Streptococcus pneumoniae; experiment: Antimicrobial activity against Streptococcus pneumoniae 3 by time-kill analysis; summary of the method: as §1

COc1c(N2C[C@@H]3CCCN[C@@H]3C2)c(F)cc2c(=O)c(C(=O)O)cn(C3CC3)c12 [MOXIFLOXACIN]
MIC [1]: 2 µg/mL (≈ 4.98 µM)
MIC [2]: 0.25 µg/mL (≈ 0.623 µM)
MIC [3]: 4 µg/mL (≈ 9.96 µM)
MIC [4]: 4 µg/mL (≈ 9.96 µM)

C[C@@H](O)[C@H]1C(=O)N2C(C(=O)O)=C(S[C@@H]3CN[C@H](C(=O)Nc4cccc(C(=O)O)c4)C3)[C@H](C)[C@H]12 [ERTAPENEM]
MIC [5]: 2 µg/mL (≈ 4.21 µM)
MIC [6]: 4 µg/mL (≈ 8.41 µM)
MIC [7]: 2 µg/mL (≈ 4.21 µM)
MIC [8]: 0.12 µg/mL (≈ 0.252 µM)
MIC [1]: 1 µg/mL (≈ 2.1 µM)
MIC [9]: 0.12 µg/mL (≈ 0.252 µM)
MIC [10]: 1 µg/mL (≈ 2.1 µM)
MIC [11]: 0.12 µg/mL (≈ 0.252 µM)
MIC [12]: 0.03 µg/mL (≈ 0.0631 µM)
MIC [13]: 0.5 µg/mL (≈ 1.05 µM)
MIC [3]: 0.03 µg/mL (≈ 0.0631 µM)
MIC [14]: 0.25 µg/mL (≈ 0.526 µM)

CC[C@H]1OC(=O)[C@H](C)C(=O)[C@H](C)[C@@H](O[C@@H]2O[C@H](C)C[C@H](N(C)C)[C@H]2O)[C@](C)(OC)C[C@@H](C)C(=O)[C@H](C)[C@H]2N(CCCCn3cnc(-c4cccnc4)c3)C(=O)O[C@]12C [TELITHROMYCIN]
MIC [5]: 0.03 µg/mL (≈ 0.0369 µM)
MIC [6]: 0.12 µg/mL (≈ 0.148 µM)
MIC [7]: 0.06 µg/mL (≈ 0.0739 µM)
MIC [8]: 0.008 µg/mL (≈ 0.00985 µM)
MIC [1]: 0.008 µg/mL (≈ 0.00985 µM)
MIC [9]: 0.008 µg/mL (≈ 0.00985 µM)
MIC [10]: 0.12 µg/mL (≈ 0.148 µM)
MIC [11]: 0.004 µg/mL (≈ 0.00493 µM)
MIC [12]: 0.008 µg/mL (≈ 0.00985 µM)
MIC [13]: 0.016 µg/mL (≈ 0.0197 µM)
MIC [3]: 0.03 µg/mL (≈ 0.0369 µM)
MIC [14]: 0.12 µg/mL (≈ 0.148 µM)
